Reference: ChEMBL document CHEMBL2331368, “Inhibitors of HIV-1 attachment. Part 9: an assessment of oral prodrug approaches to improve the plasma exposure of a tetrazole-containing derivative” (Bioorg Med Chem Lett, 2013)

Experiments:
[1] = Half life in human liver microsomes assessed in presence of NADPH; assay type: ADME, Microsome
[2] = Plasma concentration in rat at 5 mg/kg, po at 120 mins; assay type: ADME, organism-based; set-up: dose 5 mg/kg, route oral
In short: (§1)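 Rats received 5 mg/kg orally in 90% PEG 400/10% EtOH. The parent tetrazole concentration in plasma was measured at 30 and 120 min after dosing. Each value is the average of two rats.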

[3] = system: Human immunodeficiency virus 1; assay: Antiviral activity against HIV1 JRFL pseudotyped virions infected in HeLa CD4 CCR5 cells after 48 hrs by luciferase assay; assay type: functional, organism-based; conditions: Human immunodeficiency virus 1, JRFL, HeLa-CD4/CCR5, 48 h
In short: (§2)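 EC50s came from a single-cycle infectivity assay with HIV JRFL pseudotyped virus. CC50s were determined by the method described in an earlier report. Values are means of two or more experiments.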

[4] = Plasma concentration in rat at 5 mg/kg, po at 30 mins; assay type: ADME, organism-based; set-up: dose 5 mg/kg, route oral; in short: as §1
[5] = Cytotoxicity against human HeLa cells by XTT assay; assay type: cell-based; in short: as §2
[6] = Oral bioavailability in rat at 5 mg/kg; assay type: ADME, organism-based; conditions: in vivo
In short: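 Rat pharmacokinetics used 90% PEG 400/10% EtOH as vehicle. The IV dose was 1 mg/kg and the oral dose 5 mg/kg.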

Liver microsomes = assay: Prodrug conversion in human liver microsomes assessed as formation of 1-(4-benzoylpiperazin-1-yl)-2-(4-fluoro-7-(2H-tetrazol-5-yl)-1H-indol-3-yl)ethane-1,2-dione in absence of NADPH after 5 mins; assay type: ADME, Microsome
Caco-2 = assay: Permeability across human Caco2 cells at pH 6.5; assay type: ADME, cell-based; conditions: caco-2, pH 6.5
[7] = Permeability across human Caco2 cells assessed as drug recovery at pH 6.5; assay type: ADME, cell-based; conditions: caco-2, pH 6.5, read-out: Drug recovery

Structure (SMILES)	half-life [1]	concentration at 2 h [2]	EC50 [3]	concentration at 0.5 h [4]	CC50 [5]	bioavailability [6]	Drug metabolism (Liver microsomes)	permeability (Caco-2)	recovery [7]
Cn1nnc(-c2ccc(F)c3c(C(=O)C(=O)N4CCN(C(=O)c5ccccc5)CC4)c[nH]c23)n1	12 min	207 ng/mL	20 nM	72 ng/mL	> 300000 nM				
CC(C)C(OC(=O)C(C)(C)C)n1nnc(-c2ccccc2-c2ccc(Cc3c(C4CC4)nc4ccccc4c3C(=O)O)cc2)n1 (configuration not stated)						39%			
O=C(C(=O)N1CCN(C(=O)c2ccccc2)CC1)c1c[nH]c2c(-c3nn[nH]n3)ccc(F)c12		25 ng/mL	34 nM	19 ng/mL					
CC(C)(C)C(=O)OCn1nnc(-c2ccc(F)c3c(C(=O)C(=O)N4CCN(C(=O)c5ccccc5)CC4)c[nH]c23)n1		13 ng/mL	190 nM	60 ng/mL	228000 nM		Active	ND(Insoluble)	
O=C(O)c1c(Cc2ccc(-c3ccccc3-c3nn[nH]n3)cc2)c(C2CC2)nc2ccccc12						11%			
CC(=O)OCn1nnc(-c2ccc(F)c3c(C(=O)C(=O)N4CCN(C(=O)c5ccccc5)CC4)c[nH]c23)n1		378 ng/mL	60 nM	261 ng/mL	36000 nM		Active		< 70%
